Assay results taken from ChEMBL document CHEMBL1146321, “Transformation of mu-opioid receptor agonists into biologically potent mu-opioid receptor antagonists” (Bioorg Med Chem, 2007).
Active and inactive are the calls of the source.

Experiments:
Mu-type opioid receptor [1] = target: Mu-type opioid receptor (Rattus norvegicus, UniProt P33535); assay: Displacement of [3H]DAMGO from mu opioid receptor in rat brain P2 synaptosome; assay type: tissue-based
[2] = target: Delta-type opioid receptor (Rattus norvegicus, UniProt P33533); assay: Displacement of [3H]deltorphin 2 from delta opioid receptor in rat brain P2 synaptosome; assay type: tissue-based
Chain of Delta-type opioid receptor (Rattus norvegicus, UniProt P33533) (P33533 whole entry): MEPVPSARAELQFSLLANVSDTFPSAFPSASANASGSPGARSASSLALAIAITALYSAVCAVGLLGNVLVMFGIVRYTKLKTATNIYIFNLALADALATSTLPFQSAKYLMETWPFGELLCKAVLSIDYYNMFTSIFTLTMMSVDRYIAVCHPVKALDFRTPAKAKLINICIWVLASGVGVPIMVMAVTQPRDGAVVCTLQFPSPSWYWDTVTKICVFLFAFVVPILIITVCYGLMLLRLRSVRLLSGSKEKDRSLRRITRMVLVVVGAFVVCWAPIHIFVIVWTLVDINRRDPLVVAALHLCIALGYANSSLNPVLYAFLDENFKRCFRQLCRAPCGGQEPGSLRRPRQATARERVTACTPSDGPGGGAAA

[3] = target: Opioid receptors; mu & delta (Rattus norvegicus) (UniProt P33533+P33535); assay: Selectivity for rat mu opioid receptor over rat delta opioid receptor; assay type: protein assay
Chain of Opioid receptors; mu & delta (Rattus norvegicus) (P33533 whole entry, looked up): as the sequence (P33533 whole entry) above
Chain of Opioid receptors; mu & delta (Rattus norvegicus) (P33535 whole entry, looked up): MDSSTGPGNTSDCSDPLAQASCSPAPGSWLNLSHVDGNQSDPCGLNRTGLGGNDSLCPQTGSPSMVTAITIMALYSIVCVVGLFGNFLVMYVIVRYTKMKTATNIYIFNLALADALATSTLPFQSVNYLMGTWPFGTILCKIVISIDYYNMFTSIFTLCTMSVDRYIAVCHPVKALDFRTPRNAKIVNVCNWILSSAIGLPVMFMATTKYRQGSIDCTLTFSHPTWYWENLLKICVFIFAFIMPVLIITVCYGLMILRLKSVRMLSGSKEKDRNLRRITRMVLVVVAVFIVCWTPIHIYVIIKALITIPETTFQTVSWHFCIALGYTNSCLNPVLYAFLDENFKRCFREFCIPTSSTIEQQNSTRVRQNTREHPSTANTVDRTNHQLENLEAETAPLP

Mu-type opioid receptor [4] = target: T1, Mu-type opioid receptor (Cavia porcellus, UniProt P97266); assay: Agonist activity at mu opioid receptor in Hartley guinea pig intestine assessed as inhibition of electrically evoked myenteric plexus longitudinal muscle contractions; assay type: functional, tissue-based
T1 sequence (P97266 whole entry): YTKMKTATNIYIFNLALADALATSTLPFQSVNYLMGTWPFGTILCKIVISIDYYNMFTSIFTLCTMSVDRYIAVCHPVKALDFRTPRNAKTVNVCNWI
Summary of the method: (§1)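 Isolated tissue in organ baths of balanced physiological salt buffer, pH 7.5: male Hartley guinea pig ileum myenteric plexus longitudinal muscle (μ) or single mouse vas deferens (δ). Agonist inhibition of electrically evoked contractions; IC50 (nM) from dose–response curves, mean ± SE of five to six separate tissue preparations.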

Mu-type opioid receptor [5] = target: T1, Mu-type opioid receptor; assay: Antagonist activity at mu opioid receptor in Hartley guinea pig intestine assessed as inhibition of DAMGO-induced effect on myenteric plexus longitudinal muscle contractions; assay type: functional, tissue-based; conditions: read-out: pA2 (converted)
[6] = target: T2, Delta-type opioid receptor (Mus musculus, UniProt P32300); assay: Agonist activity at delta opioid receptor in mouse vas deferens assessed as inhibition of electrically evoked muscle contractions; assay type: functional, tissue-based; summary of the method: as §1
T2 sequence (P32300 whole entry): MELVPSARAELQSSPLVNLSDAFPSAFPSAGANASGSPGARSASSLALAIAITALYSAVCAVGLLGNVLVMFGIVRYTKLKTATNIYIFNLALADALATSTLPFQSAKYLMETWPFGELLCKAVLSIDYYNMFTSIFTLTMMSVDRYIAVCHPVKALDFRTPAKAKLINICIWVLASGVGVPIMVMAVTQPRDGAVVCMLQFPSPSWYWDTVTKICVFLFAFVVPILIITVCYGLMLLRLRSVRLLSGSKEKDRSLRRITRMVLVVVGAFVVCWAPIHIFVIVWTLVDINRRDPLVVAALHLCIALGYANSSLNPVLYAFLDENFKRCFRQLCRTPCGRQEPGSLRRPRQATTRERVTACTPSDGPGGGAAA

[7] = target: T2, Delta-type opioid receptor; assay: Antagonist activity at delta opioid receptor in mouse vas deferens assessed as inhibition of deltorphin 2-induced effect on muscle contractions; assay type: functional, tissue-based; conditions: read-out: pA2 (converted)
[8] = Ratio of pA2 for delta opioid receptor in MVD to pA2 for mu opioid receptor in GPI; assay type: functional
Mus musculus [9] = assay: Inhibition of morphine-induced antinociception in mouse at 0.148 ng, icv after 10 mins by hot plate test; assay type: functional, organism-based
Summary of the method: (§2)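 Male mice received morphine 4 mg/kg sc, then test compound icv 5 min later. Hot plate at 55.0 °C; latency to hind-paw licking or shaking, baseline 15 s, cut-off 30 s, read 10 min after icv dosing. Results as %MPE. AD50 is the dose blocking 50% of morphine antinociception at 10 min; 95% confidence limits; n = 10–17 mice per point.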

[10] = target: Mu-type opioid receptor (Cavia porcellus) (UniProt P97266); assay: Agonist activity at mu opioid receptor in Hartley guinea pig intestine assessed as inhibition of electrically evoked myenteric plexus longitudinal muscle contractions at 10000 nM; assay type: functional, tissue-based
Chain of Mu-type opioid receptor (Cavia porcellus) (P97266 whole entry): as the sequence (P97266 whole entry) above

[11] = target: Delta-type opioid receptor (Mus musculus) (UniProt P32300); assay: Agonist activity at delta opioid receptor in mouse vas deferens assessed as inhibition of electrically evoked muscle contractions at 10000 nM; assay type: functional, tissue-based
Chain of Delta-type opioid receptor (Mus musculus) (P32300 whole entry): as the sequence (P32300 whole entry) above

Mus musculus [12] = assay: Inhibition of morphine-induced spinal antinociception in intracerebroventricularly dosed mouse by tail-flick test; assay type: functional, organism-based
Summary of the method: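 Male mice given morphine 4 mg/kg sc, then compound icv 5 min later. Tail-flick latency measured to radiant heat, baseline 2–3 s, cut-off 8 s.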

Hippocampus = assay: Inhibition of ethanol-induced frequency of spontaneous inhibitory post-synaptic currents in rat hippocampal neurons by patch clamp technique at 300 nM; assay type: functional
Summary of the method: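 Rat hippocampal slices (300 µm), held in oxygenated ACSF 60 min at room temperature. Whole-cell patch clamp of CA1 pyramidal cells at −70 mV. GABAA IPSCs isolated with 50 µM AP5 and 20 µM DNQX. Recording periods of 10 min each: baseline, then 60 mM EtOH, then compound in EtOH. n = 6 slices; paired t-tests.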

Mus musculus [13] = assay: Inhibition of morphine-induced antinociception in mouse at 2.38 ng, icv after 10 mins by hot plate test; assay type: functional; summary of the method: as §2

Chain of Mu-type opioid receptor (Rattus norvegicus, UniProt P33535) (P33535 whole entry): as the sequence (P33535 whole entry, looked up) above

| Compound | Ki (Mu-type opioid receptor [1]) [nM] | Ki [2] [nM] | Ratio Ki [3] | IC50 (Mu-type opioid receptor [4]) [nM] | Kb (Mu-type opioid receptor [5]) [nM] | IC50 [6] [nM] | Kb [7] [nM] | Ratio pA2 [8] | Activity (Mus musculus [9]) | inhibition [10] [%] | inhibition [11] [%] | Activity (Mus musculus [12]) | inhibition at 0.3 µM (Hippocampus) [%] | AD50 (Mus musculus [13]) [ng] |
| --- | --- | --- | --- | --- | --- | --- | --- | --- | --- | --- | --- | --- | --- | --- |
| C=CCN[C@@H](Cc1c(C)cc(O)cc1C)C(=O)N1CCC[C@H]1C(=O)N[C@@H](Cc1ccccc1)C(=O)N[C@@H](Cc1ccccc1)C(N)=O | 0.45 | 560 | 1240 | > 10000 | 2.57 | > 10000 | 479 | 186 | inactive | 49.3 | 42.8 | inactive |  |  |
| Cc1cc(O)cc(C)c1C[C@H](N)C(=O)N1CCC[C@H]1C(=O)N[C@@H](Cc1c[nH]c2ccccc12)C(=O)N[C@@H](Cc1ccccc1)C(N)=O | 0.054 | 5.6 | 104 | 0.27 |  | > 10000 | 2.51 |  |  |  | 21.6 |  |  |  |
| C=CCNC(=O)[C@H](Cc1ccccc1)NC(=O)[C@H](Cc1ccccc1)NC(=O)[C@@H]1CCCN1C(=O)[C@H](Cc1ccc(O)cc1)NCC=C |  |  | 6 |  |  |  |  |  |  |  |  |  |  |  |
| C=CCN[C@@H](Cc1ccc(O)cc1)C(=O)N1CCC[C@H]1C(=O)N[C@@H](Cc1ccccc1)C(=O)N[C@@H](Cc1ccccc1)C(N)=O |  |  | 57 |  |  |  |  |  |  |  |  |  |  |  |
| C=CCN[C@@H](Cc1c(C)cc(O)cc1C)C(=O)N1CCC[C@H]1C(=O)N[C@@H](Cc1c[nH]c2ccccc12)C(=O)N[C@@H](Cc1ccccc1)C(N)=O | 0.26 | 10.3 | 40 | > 10000 | 6.61 | > 10000 | 47.9 | 7.2 |  | 49 | 37.5 |  | 26 |  |
| C=CCN1CC[C@]23c4c5ccc(O)c4O[C@H]2C(=O)CC[C@@]3(O)[C@H]1C5 [NALOXONE] |  |  |  |  |  |  |  |  |  |  |  |  |  | 2.38 |
